According to ChEMBL document CHEMBL4513216, “Probing the Open Global Health Chemical Diversity Library for Multistage-Active Starting Points for Next-Generation Antimalarials” (ACS Infect Dis, 2020):

assay: Toxicity liver stage against HepG2, at 10uM; type: cell-based; parameters: test concentration 10 uM, cell line HepG2-A16-CD81EGFP; settings: human, HepG2-A16-CD81EGFP cells; read-out: INHIBITION
In short: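 Uninfected HepG2-A16-CD81EGFP cells, 3 × 10^3 per well, 1536-well, plated on prespotted compound at 10 μM final, parasite-free screening media added to match infected plates; puromycin 10 μM positive, DMSO 0.5% negative; run in parallel with 48 h PbLuc assay at 37 °C, 5% CO2; viability by CellTiter-Glo luminescence, normalized to controls.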

Row | Compound | cytotoxicity at 10 µM [%]
1 | CCN(CC)Cc1cnc2n1CCN(Cc1c(C)noc1C)CC2 | 11.2
2 | Cc1nc(C)n(CC2CN(Cc3cccnc3)CCO2)n1 (stereo unspecified) | -5.38
3 | Cc1csc(C(Cc2ccsc2)NC(=O)CN(C)Cc2ccccn2)n1 (stereo unspecified) | 0.258
4 | COc1ccc(CCN2CC(NCc3ncc[nH]3)CC2=O)cc1 (stereo unspecified) | 0.749
5 | CC[C@@]1(O)CCN(C(=O)c2ccc(-c3cccc(F)c3)cc2)C[C@H]1O | -5.68
6 | CCn1c(N)nc2cc(C(=O)N3CC(c4ccccn4)C3)cnc21 | -14.8
7 | CC(C)N1CCC2(CC1)CC(NS(C)(=O)=O)c1ccccc1O2 (stereo unspecified) | 7.16
8 | O=C(O)c1cc(-c2ccncc2)cc(S(=O)(=O)N2CCCCCC2)c1 | 2.05
9 | COC(=O)C(C)CN(Cc1ccccc1)C(=O)CN1CCCNC1=O (stereo unspecified) | 0.124
10 | CN(C)C(=O)c1ccccc1NCCCOc1cccc(C#N)c1 | 4.52
11 | Cc1c(CN2CCCC(n3c(=O)oc4ccccc43)C2)cnn1C (stereo unspecified) | 6.62
12 | Cc1ccc(N2CCCC(NCC(=O)NCC3CC3)C2)nn1 (stereo unspecified) | -2.5
13 | Cc1cccc(Nc2ccc(C3CCN(Cc4ncc[nH]4)CC3)nc2)n1 | -2.83
14 | Cc1cnc(C(C)(C)NC(=O)NCc2ccc(C#N)cc2F)s1 | 15.1
15 | O=C(CCn1ccccc1=O)N1CCCC(COc2ccc(F)cc2)C1 (stereo unspecified) | -4.19
16 | Cn1nnc(C2(NC(=O)c3ccccc3)CCCC2)n1 | -10.5
17 | Cc1sc(NC(=O)CCC(=O)O)c(C(N)=O)c1-c1ccc(Cl)cc1Cl | 15.6
18 | CCc1ccccc1OC1CN(C(=O)c2ccsc2)C1 | 7.46
19 | COc1ccc(CN(C(=O)C2CCOCC2)c2ccncc2)cc1 | 8.5
20 | Cc1ccc(C(=O)NCC(O)c2cccc(F)c2)c(=O)[nH]1 (stereo unspecified) | -2.83
21 | CC(=O)N1CCCN(C(=O)NCc2cccnc2OC(C)C)CC1 | -5.5

Row | Compound | cytotoxicity at 10 µM [%]
22 | CN(C)Cc1ccnc(C2CCCN2Cc2ccc3ncccc3c2)n1 (stereo unspecified) | 0.026
23 | COCC(=O)N1CCCC(c2nc(N(C)C)ncc2-c2ccccc2)C1 (stereo unspecified) | 6.1
24 | CC(C)N1CCC(Cc2cncc(-c3cccc(C(=O)O)c3)n2)C1 (stereo unspecified) | 9.11
25 | O=C(c1ccc(Br)o1)N1CCN(Cc2ccc(OC(F)(F)F)cc2)CC1 | 21.7
26 | COCC(=O)N1CCc2c(nnn2C)C1COCCN1CCCC1 (stereo unspecified) | 11.6
27 | CN(Cc1noc(C2CC2)n1)C1CCN(CCc2cnn(C)c2)C1 (stereo unspecified) | -0.222
28 | Cn1cnnc1S(=O)(=O)C1CCN(C(=O)c2ccsc2)CC1 | 6.81
29 | Cc1cc(C(=O)N(C)Cc2ccoc2)c(NC(=O)C(C)(C)C)s1 | 12.1
30 | Cc1ccc(CN2CCc3[nH]nc(C(=O)N4CCN(C)CC4)c3C2)o1 | -8.19
31 | N#Cc1ccc(C(=O)NCCCNc2ccc(C(F)(F)F)cn2)cc1 | -4.53
32 | Cc1cnc(N2CC3(CCN(C(=O)c4cccnc4)C3)C2)nc1 | 2.55
33 | O=C(c1ccccc1)N1CCOC2CNCC[C@H]21 (stereo partly specified) | -114
34 | COc1ccc(OC)c(-c2csc(-c3cccc(C(=O)O)c3)n2)c1 | 3.75
35 | Cc1noc(C)c1CN1Cc2cnn(C)c2C(COCC2CC2)C1 (stereo unspecified) | -76.5
36 | CN1CCC2(CCN(C(=O)c3cccnc3)C2)C1 (stereo unspecified) | -101
37 | CCOC1CC2(CCN(c3cnccn3)CC2)c2ccccc21 (stereo unspecified) | 5.54
38 | CNC(=O)C(CC(C)C)NC(=O)c1cccc(-c2nc(C)cs2)c1 (stereo unspecified) | 14.5
39 | O=C(NCC1(O)CCSC1)c1cccc(-n2cccn2)c1 (stereo unspecified) | -3.5
40 | CCOC(=O)CSc1nnc([C@@H](N)CC(C)C)o1 | 6.76
41 | CN(C(=O)CCC(F)(F)F)c1cccc2ncccc12 | 1.9
42 | O=C(NCc1csc(Br)c1)c1ccc(=O)[nH]n1 | 1.66

Row | Compound | cytotoxicity at 10 µM [%]
43 | CN(C[C@@H]1CCC[C@@H]2CN(c3ncccn3)C[C@@H]21)C1CC1 | 5.18
44 | Cc1cc(C)nc(CN2CCOC(c3ccc(Cl)cc3)C2)n1 (stereo unspecified) | -2.43
45 | Cc1ccc2nc(C)c(C)c(C(=O)N[C@H]3COC[C@@H]3N3CCCC3)c2c1 | -45.8
46 | CNC(=O)c1cccnc1N1CCN(C/C=C/c2ccccc2)CC1 | -9.23
47 | C[C@@H](NCc1cccc(Cl)c1)c1onc(-c2ccc(F)cc2)c1C(=O)O | 0.258
48 | Cc1cnn(CC2CN(c3nnc(C)c(C)c3C#N)CCO2)c1 (stereo unspecified) | -5.25
49 | CC(=O)c1ccc(Cl)c(Cl)c1OCC(=O)NCC(F)(F)F | -1.2
50 | CNC(=O)C1CCN(C(=O)c2ccn(-c3ccc(F)cc3)n2)CC1 | -2.7
51 | Cc1csc(CNC(=O)NC2CCCc3c2cnn3CCO)n1 (stereo unspecified) | 13.7
52 | CC(C(=O)N1CCN(Cc2ccncc2)CC1)n1cncn1 (stereo unspecified) | -4.73
53 | CC(C)c1nnsc1CNC(=O)C1CCN(C(=O)C2CCC2)CC1 | -2.75
54 | Cc1nnc(C2Cc3ccccc3CN2Cc2ncc(Cl)n2C)o1 (stereo unspecified) | 8.72
55 | Cc1cc(C(=O)N2CCc3c(CN(C)C(C)C)n[nH]c3C2)[nH]n1 | -133
56 | Cc1nn(CC(=O)n2cccn2)c(C)c1I | -11.5
57 | Cc1nc2c(c(N3CCC(O)(CN4CCCC4)CC3)n1)CCNCC2 | -3.39
58 | CCC1CCC(N(Cc2cc(=O)n(C)c(=O)n2C)C2CC2)CC1 (stereo unspecified) | 22.6
59 | Cc1ccc(C(=O)NS(=O)(=O)c2cc(Br)ccc2C)c(=O)[nH]1 | -2.27
60 | Cc1ccc(-c2nc(CSCCC(=O)NC(N)=O)co2)c(C)c1 | -6.4
61 | Cc1cc(N2CCN(Cc3ccsc3)C(CCO)C2)nc(N)n1 (stereo unspecified) | -7.3
62 | Cc1ccc(CN2CCC(n3cc(CN4CCC(O)CC4)nn3)CC2)s1 | -3.53
63 | Cc1ccc(OCC(O)COC2CCOCC2)c(Cl)c1 (stereo unspecified) | -5.27

Row | Compound | cytotoxicity at 10 µM [%]
64 | CN1C[C@@H](C(=O)N(C)C)[C@@]2(CCc3ccccc3C(=O)N2)C1 | 1.2
65 | CCn1ncc2c1C(COC)CN(c1ncc(F)cn1)C2 (stereo unspecified) | 14.6
66 | CCc1nnsc1C(=O)N1CCCN(Cc2nccn2C)CC1 | -4.26
67 | CCc1nc(C2CCCN2CC(=O)Nc2c(C)nn(C)c2C)no1 (stereo unspecified) | -31.4
68 | O=C(O)c1cc2c(nc1N1CCOCC1)CCN(C1CCOC1)CC2 (stereo unspecified) | 6.68
69 | OC[C@@H]1CCCN1c1ccc(-c2nc(COc3ccccc3)no2)cn1 | -8.42
70 | O=C(CCc1ccco1)N1CCCC(n2cccn2)C1 (stereo unspecified) | -8.8
71 | COc1c(C)cnc(CN(C)C2CCOC3(CCOCC3)C2)c1C (stereo unspecified) | -0.971
72 | Cc1cnc(C(=O)N2CCCCC2c2[nH]ncc2S(C)(=O)=O)cn1 (stereo unspecified) | 2.12
73 | Cc1cccc(C)c1CCNC(=O)N1CCCC2(C1)OCCO2 | -3.47
74 | Cc1ccsc1CCNC(C)C(=O)NC1CCCC1 (stereo unspecified) | -4.44
75 | CCc1cnc(N)nc1NCCc1ccc(OC)cc1OC | 3.29
76 | O=C1CN(CC2CC2)Cc2nc(NCc3ccccc3)sc21 | -12.3
77 | O=C(O)COc1ccc(CN2CCCC(CCc3ccccc3)C2)cc1 (stereo unspecified) | 12.1
78 | O=S1(=O)CCC(N(CCc2ccc3c(c2)CCO3)C2CC2)C1 (stereo unspecified) | -0.532
79 | O=C(c1cccnc1)N1C[C@@H]2CN(CCN3CCCC3)C(=O)[C@@H]2C1 | -113
80 | COc1ccc(-c2n[nH]cc2CN(C)CCC2CCOCC2)cc1F | -6.57
81 | CC(C)c1ncc2c(n1)CN(Cc1cccc(C(N)=O)c1)CC2 | -9.17
